Assay results as given in ChEMBL document CHEMBL3593162, “Novel 9-Alkyl- and 9-Alkylidene-Substituted 1α,25-Dihydroxyvitamin D3 Analogues: Synthesis and Biological Examinations” (J Med Chem, 2015).

Assays:
HL-60 [1] = assay: Induction of differentiation of human HL60 promyelocytes to monocytes after 4 days by nitro blue tetrazolium reduction assay; assay type: functional; conditions: for EC50: Homo sapiens, HL-60, 96 h, read-out: ED50 (the source's name)
Outline: (§1)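 HL-60 cells grown in RPMI-1640 with 10% FBS at 37 °C, 5% CO2, plated at 1.2 × 10^5 cells/plate. Dosed in duplicate 18 h after plating (final ethanol <0.2%). After 4 days, NBT reduction read by counting 200 cells for formazan deposits. ED50 is the concentration giving 50% maturation, from dose-response curves; repeated 2 to 3 times, mean reported. Ratio = ED50 of 1α,25-(OH)2D3 / ED50 of analogue.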

[2] = Potency index, ratio of 1alpha,25-(OH)2D3 ED50 to compound ED50 for induction of transcriptional activity in rat ROS 17/2.8 cells; assay type: functional
Outline: (§2)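 ROS 17/2.8 cells stably transfected with 24-hydroxylase promoter–luciferase reporter, dosed over a range of concentrations. Harvested 16 h after dosing; luciferase read on a luminometer. ED50 is the concentration raising luciferase activity by 50%, from dose-response curves. Ratio = ED50 of 1α,25-(OH)2D3 / ED50 of analogue.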

[3] = biological target: T1, Vitamin D3 receptor (Rattus norvegicus) (UniProt P13053); assay: Potency index, ratio of 1alpha,25-(OH)2D3 Ki to compound Ki for full length recombinant rat vitamin D receptor
T1 sequence (whole entry): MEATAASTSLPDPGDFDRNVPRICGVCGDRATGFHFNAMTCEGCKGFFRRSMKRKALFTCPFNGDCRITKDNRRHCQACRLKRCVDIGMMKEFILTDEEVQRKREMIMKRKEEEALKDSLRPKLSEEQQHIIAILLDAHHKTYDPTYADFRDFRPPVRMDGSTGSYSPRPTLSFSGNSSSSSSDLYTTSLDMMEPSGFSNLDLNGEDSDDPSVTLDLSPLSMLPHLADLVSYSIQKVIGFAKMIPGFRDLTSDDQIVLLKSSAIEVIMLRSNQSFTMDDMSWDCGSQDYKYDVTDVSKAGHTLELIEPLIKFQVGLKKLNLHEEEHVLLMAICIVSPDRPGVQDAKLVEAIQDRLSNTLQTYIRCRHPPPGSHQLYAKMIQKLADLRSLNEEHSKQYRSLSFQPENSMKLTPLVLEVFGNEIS

HL-60 [4] = assay: Potency index, ratio of 1alpha,25-(OH)2D3 ED50 to compound ED50 for induction of differentiation of human HL60 promyelocytes to monocytes; assay type: functional; outline: as §1
Vitamin D3 receptor = biological target: T2, Vitamin D3 receptor (Rattus norvegicus, UniProt P13053); assay: Displacement of [3H]-1alpha25-(OH)2D3 from full length recombinant rat vitamin D receptor by scintillation counting analysis
T2 sequence (P13053 whole entry): T1 sequence (whole entry)
Outline: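 [3H]-1α,25(OH)2D3 at 1 nM final plus unlabeled ligand (ethanol ≤10%), incubated overnight on ice. Bound ligand captured on hydroxylapatite, washed with Tris–EDTA/0.5% Triton X-100, scintillation counted. Ki from dose-response curves using Kd 0.2 nM; duplicates on two to three occasions.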

[5] = Induction of transcriptional activity in rat ROS 17/2.8 cells after 16 hrs by 24-hydroxylase luciferase reporter gene assay; assay type: functional; conditions: for EC50: Rattus norvegicus, 16 h, read-out: ED50 (the source's name); outline: as §2
Rattus norvegicus [6] = assay: Induction of intestinal calcium transport in Sprague-Dawley rat assessed as ratio of serosal calcium to mucosal calcium level at 7020 pmol, ip administered 4 doses at 24 hrs interval measured 24 hrs post last dose by everted gut sac method (reference value: 4.3); assay type: functional
Rattus norvegicus [7] = assay: Induction of intestinal calcium transport in Sprague-Dawley rat assessed as ratio of serosal calcium to mucosal calcium level at 35100 pmol, ip administered 4 doses at 24 hrs interval measured 24 hrs post last dose by everted gut sac method (reference value: 4.3); assay type: functional
Rattus norvegicus [8] = assay: Induction of bone calcium mobilization into serum of Sprague-Dawley rat assessed as total serum calcium level at 35100 pmol, ip administered 4 doses at 24 hrs interval measured 24 hrs post last dose (reference value: 4.5 mg/dL); assay type: functional
Outline: (§3)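 Group-housed rats on Diet 11 (0.47% Ca) + AEK oil for 1 week, then 0.02% Ca for 3 weeks, then 0.47% Ca for 1 week, then 2 weeks on 0.02% Ca. Dosing in the final week: four ip doses about 24 h apart. Blood taken from the severed neck 24 h after the last dose; serum calcium measured as the bone calcium mobilization index.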

Rattus norvegicus [9] = assay: Induction of bone calcium mobilization into serum of Sprague-Dawley rat assessed as total serum calcium level at 7020 pmol, ip administered 4 doses at 24 hrs interval measured 24 hrs post last dose (reference value: 4.5 mg/dL); assay type: functional; outline: as §3
Rattus norvegicus [10] = assay: Induction of bone calcium mobilization into serum of Sprague-Dawley rat assessed as serum calcium level at 780 pmol, ip administered 4 doses at 24 hrs interval measured 24 hrs post last dose (reference value: 4.9 mg/dL); assay type: functional; outline: as §3
Rattus norvegicus [11] = assay: Induction of bone calcium mobilization into serum of Sprague-Dawley rat assessed as total serum calcium level at 260 pmol, ip administered 4 doses at 24 hrs interval measured 24 hrs post last dose (reference value: 4.5 mg/dL); assay type: functional; outline: as §3
Rattus norvegicus [12] = assay: Induction of bone calcium mobilization into serum of Sprague-Dawley rat assessed as serum calcium level at 87 pmol, ip administered 4 doses at 24 hrs interval measured 24 hrs post last dose (reference value: 4.9 mg/dL); assay type: functional; outline: as §3
Rattus norvegicus [13] = assay: Induction of intestinal calcium transport in Sprague-Dawley rat assessed as ratio of serosal calcium to mucosal calcium level at 7020 pmol, ip administered 4 doses at 24 hrs interval measured 24 hrs post last dose by everted gut sac method (reference value: 4.1); assay type: functional
Rattus norvegicus [14] = assay: Induction of bone calcium mobilization into serum of Sprague-Dawley rat assessed as serum calcium level at 35100 pmol, ip administered 4 doses at 24 hrs interval measured 24 hrs post last dose (reference value: 4.9 mg/dL); assay type: functional; outline: as §3
Rattus norvegicus [15] = assay: Induction of intestinal calcium transport in Sprague-Dawley rat assessed as ratio of serosal calcium to mucosal calcium level at 780 pmol, ip administered 4 doses at 24 hrs interval measured 24 hrs post last dose by everted gut sac method (reference value: 4.1); assay type: functional
Rattus norvegicus [16] = assay: Induction of intestinal calcium transport in Sprague-Dawley rat assessed as ratio of serosal calcium to mucosal calcium level at 35100 pmol, ip administered 4 doses at 24 hrs interval measured 24 hrs post last dose by everted gut sac method (reference value: 4.1); assay type: functional
Rattus norvegicus [17] = assay: Induction of bone calcium mobilization into serum of Sprague-Dawley rat assessed as serum calcium level at 7020 pmol, ip administered 4 doses at 24 hrs interval measured 24 hrs post last dose (reference value: 4.9 mg/dL); assay type: functional; outline: as §3
Rattus norvegicus [18] = assay: Induction of intestinal calcium transport in Sprague-Dawley rat assessed as ratio of serosal calcium to mucosal calcium level at 105300 pmol, ip administered 4 doses at 24 hrs interval measured 24 hrs post last dose by everted gut sac method (reference value: 4.3); assay type: functional
Rattus norvegicus [19] = assay: Induction of bone calcium mobilization into serum of Sprague-Dawley rat assessed as total serum calcium level at 105300 pmol, ip administered 4 doses at 24 hrs interval measured 24 hrs post last dose (reference value: 4.5 mg/dL); assay type: functional; outline: as §3

EC50 (HL-60 [1]) [nM] | Ratio Ki [3] | Ki (Vitamin D3 receptor) [nM] | Compound | Ratio ED50 [2] | Ratio ED50 (HL-60 [4]) | ED50 [5] | Ratio (Rattus norvegicus [6]) | ED50 (HL-60 [1]) | Activity (Rattus norvegicus [9]) [mg/dL] | also measured
 | 0.005 | 20 | C=C1/C(=C\C=C2/[C@H](C)CC[C@]3(C)[C@@H]([C@H](C)CCCC(C)(C)O)CC[C@@H]23)C[C@@H](O)C[C@@H]1O | 0.006 | 0.0001 | 5 ×10⁻⁸ M | 7.9 | 5 ×10⁻⁶ M | 4.3 | Ratio (Rattus norvegicus [7]): 6.2; Activity (Rattus norvegicus [8]): 4.6 mg/dL
 | 0.5 | 0.2 | C[C@H](CCCC(C)(C)O)[C@H]1CC[C@H]2/C(=C/C=C3C[C@@H](O)C[C@H](O)C3)[C@@H](C)CC[C@]12C | 1 | 0.2 | 3 ×10⁻¹⁰ M |  | 9 ×10⁻⁹ M |  | Ratio (Rattus norvegicus [13]): 10.1; Activity (Rattus norvegicus [10]): 4.8 mg/dL; Activity (Rattus norvegicus [14]): 5.4 mg/dL; Ratio (Rattus norvegicus [15]): 5; Ratio (Rattus norvegicus [16]): 8.8; Activity (Rattus norvegicus [17]): 4.5 mg/dL

Second part, the molecule before the results:

Compound | EC50 (HL-60 [1]) [nM] | Ratio Ki [3] | Ki (Vitamin D3 receptor) [nM] | Ratio ED50 [2] | Ratio ED50 (HL-60 [4]) | ED50 [5] | Ratio (Rattus norvegicus [6]) | ED50 (HL-60 [1]) | Activity (Rattus norvegicus [9]) [mg/dL] | also measured
C=C1CC[C@]2(C)[C@@H]([C@H](C)CCCC(C)(C)O)CC[C@H]2/C1=C/C=C1/C[C@@H](O)C[C@H](O)[C@@H]1C | 10000 | < 1e-05 | > 10000 | 0.003 | 0.0001 | 9 ×10⁻⁸ M |  |  |  | 
C=C1/C(=C\C=C2/CCC[C@]3(C)[C@@H]([C@H](C)CCCC(C)(C)O)CC[C@@H]23)C[C@@H](O)C[C@@H]1O [CALCITRIOL] |  |  |  |  |  | 3 ×10⁻¹⁰ M |  | 2 ×10⁻⁹ M |  | Activity (Rattus norvegicus [10]): 7.3 mg/dL; Activity (Rattus norvegicus [11]): 5.6 mg/dL; Activity (Rattus norvegicus [12]): 6.2 mg/dL
C=C1CC[C@]2(C)[C@@H]([C@H](C)CCCC(C)(C)O)CC[C@H]2/C1=C/C=C1C[C@@H](O)C[C@H](O)C1 | 1000 | 0.005 | 20 | 0.006 | 0.002 | 5 ×10⁻⁸ M | 5.3 |  | 4.3 | Ratio (Rattus norvegicus [7]): 4.6; Activity (Rattus norvegicus [8]): 4.4 mg/dL
C=C1CC[C@]2(C)[C@@H]([C@H](C)CCCC(C)(C)O)CC[C@H]2/C1=C/C=C1/C[C@@H](O)C[C@H](O)[C@H]1C | 10000 | < 1e-05 | > 10000 | 0.0001 | 0.0001 |  |  |  |  | EC50 [5]: 1000 nM
C/C=C1\CC[C@]2(C)[C@@H]([C@H](C)CCCC(C)(C)O)CC[C@H]2\C1=C\C=C1C[C@@H](O)C[C@H](O)C1 | 10000 | < 1e-05 | > 10000 | 0.0001 | 0.0001 |  | 6.6 |  | 4.6 | Ratio (Rattus norvegicus [18]): 7.3; Activity (Rattus norvegicus [19]): 4.5 mg/dL; EC50 [5]: 1000 nM
